Shown are actives, neighbours in structure and some others; about 3% of the full set was active somewhere.
XiGFP reactiv = X-chromosome reactivation activator | XiGFP mouse fibroblasts, % GFP-positive cells imaging, 3 d; cells co-treated with 5-aza-dC sensitizer; scaled so ellipticine positive control = 100% | activation, % at 7.58 µM | 0.055% of 360,000 active | AID 743238;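 active = mean normalized replicate activation at least 10% and every replicate at or above 10%; inconclusive = only one of the two criteria met; inactive = mean below 10% and not all replicates reach 10%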;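 note: 0% = median of on-plate neutral control wells and 100% = ellipticine 6 µM median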
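material = 68-5-11 XiGFP fibroblast line | medium = DMEM plus 5-aza-dC sensitizer | schedule = 3 days compound exposure | benchmarks = positive control ellipticine, 6 µM final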
MITF TRPM1 HTS = activators of MITF-driven TRPM1 promoter activity in SK-MEL-5 cells; activation, % at 12.5 µM; AID 588334; 0.75% of 300,000 active; SK-MEL-5 TRPM1-promoter luciferase, 24 h; % of positive control, neutral wells = 0;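 active = mean activation of at least 80% with every replicate also reaching 80%; inconclusive = mean reaches 80% but some replicate falls short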;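 note: 0% = neutral control wells and 100% = parthenolide positive control wells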
NSD2 HMT inh = blocks human histone methyltransferase NSD2; O96028; NSD2 peptide methylation, AlphaScreen, 120 min; inhibition, % at 12.5 µM; 0.54% of 310,000 active; AID 743445; in the data active = inhibition above about 50%
CASP6 VEID inh = blocks human caspase-6 cleavage activity; purified caspase-6, Z-VEID-R110 cleavage fluorescence; inhibition, % at 12.5 µM; 0.53% of 350,000 active; AID 686996;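 active = mean inhibition across replicates at least about 35%, with every replicate also reaching that limit, limit read from the data; inconclusive = only one of the two criteria met; inactive = neither criterion met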;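 note: 0% = median of neutral control wells and 100% = no fluorescence left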
Target sequence (P55212 24-179 limits assumed): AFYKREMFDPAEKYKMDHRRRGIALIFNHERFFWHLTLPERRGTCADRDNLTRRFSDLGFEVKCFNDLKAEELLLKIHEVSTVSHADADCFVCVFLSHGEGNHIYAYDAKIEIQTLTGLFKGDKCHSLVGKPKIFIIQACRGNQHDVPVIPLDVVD
Target sequence (P55212 194-293 limits assumed): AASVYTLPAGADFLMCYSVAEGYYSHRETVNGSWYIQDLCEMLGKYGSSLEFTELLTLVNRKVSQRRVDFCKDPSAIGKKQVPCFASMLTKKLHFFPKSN
Wnt act = activators of Wnt/beta-catenin signaling. 1.2% of 300,000 active. Wnt/beta-catenin reporter cell assay, activator, plate reader. activation, % at 9.35 µM. AID 743398; in the data active = activation above about 30%, passing the limit was not always enough; inconclusive = no clear call, values can overlap the other calls;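 note: 0% = neutral control wells and 100% = positive control wells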
esBAF inh = blocks esBAF chromatin remodeling in mouse ES cells; Bmi1-luciferase knock-in reporter, 24 h; 100% = twice the neutral-well signal; reporter increase, % at 12.5 µM; 2% of 350,000 active; AID 602393; in the data active = activation above about 40%; inconclusive = no clear call, values can overlap the other calls;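 note: 0% = median of the plate's neutral control wells and 100% = double that signal; a rise in the Bmi1 reporter signal indicates esBAF inhibition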
Active calls of the source: *; ? = inconclusive; · = no result given.

SMILES | XiGFP reactiv | MITF TRPM1 HTS | NSD2 HMT inh | CASP6 VEID inh | Wnt act | esBAF inh
COCC(=O)N1[C@H](CO)[C@H](c2ccccc2-c2cccc(F)c2)[C@@H]1C#N | 0 | · | · | 2 | · | ·
O=C(O)c1cc(C(=O)O)cc(-c2ccc(/C=c3/sc4nc5ccccc5n4c3=O)o2)c1 | · | -7 | · | · | · | ·
O=[N+]([O-])c1ccc(-c2ccc(/C=N/O)o2)cc1 | 0 | · | 4 | -1 | 20 | ·
COc1ccc(-c2cn3c(C)c(C(=O)Nc4cccc(C)n4)sc3n2)cc1 | · | 13 | 14 | -2 | -1 | 55*
CO[C@@H]1CN(C)C(=O)c2ccc(NC(=O)NC(C)C)cc2OC[C@@H](C)N(Cc2ccccc2)C[C@@H]1C | 0 | · | · | · | · | 8
Cc1noc(C)c1S(=O)(=O)N(C)C[C@H]1Oc2ccc(NC(=O)Nc3ccccc3)cc2CC(=O)N([C@H](C)CO)C[C@@H]1C | 0 | · | · | · | · | 3
C=CCn1cccc(C(=O)Nc2ccc(OC)c(Cl)c2)c1=O | · | 62 | -1 | · | · | 56*
COc1ccc(CNC(=O)CNC(=O)N2CC(=O)Nc3ccccc32)cc1 | 0 | 4 | -1 | 0 | 2 | 1
Cc1ccc(N2CCN(C(=O)c3cc(COc4c(C)cccc4C)on3)CC2)c(C)c1 | 1 | 5 | -4 | -3 | 1 | 0
CCc1ccc(NC(=O)NC2CCCCCCC2)cc1 | 0 | 95* | -1 | -2 | 19 | 58*
O=C(Nc1ccccc1)c1cc(C2CCCCN2S(=O)(=O)c2cccs2)on1 (centres undefined) | 0 | · | -2 | -2 | 28 | 82*
COCCCNC(=S)NNC(=O)c1csc(C)n1 | 0 | -12 | -3 | 2 | 41* | -5
COc1ccc2nc(-c3cccc(N)c3)[nH]c2c1 | · | 58 | 1 | · | 3 | -30
Cc1ccc(S(=O)(=O)c2cc(Nc3ccccc3)ccc2O)cc1 | 0 | 5 | · | 15 | 2 | -7
CCCC(=O)N1CCC2(CC1)CN(C(=O)C1CC1)[C@H](CO)c1[nH]c3cc(OC)ccc3c12 | 0 | · | · | 2 | · | ·
O=S(=O)(c1ccccc1F)N1CCCCN2[C@H](CO)[C@@H](c3ccc(-c4ccccc4)cc3)[C@@H]2C1 | · | · | · | 2 | · | ·
COc1ccc(NC(=O)c2oc3ccccc3c2C)cn1 | 0 | 46 | -3 | 3 | 16 | 43*
O=C(N/N=C/c1ccc(Cl)cc1Cl)c1cccc(F)c1 | · | 138* | 1 | · | 38* | 63*
O=[N+]([O-])c1ccc(-c2cn3c(n2)SCC3)cc1 | 0 | · | 36 | 7 | -3 | 60*
CCCc1cc(C(=O)Nc2cccc(Cl)c2C)no1 | 0 | 50 | -3 | 2 | 14 | 58*
OC[C@H]1[C@H](c2ccc(-c3ccc(F)cc3)cc2)[C@@H]2CN(Cc3cccnc3)CCCCN12 | 1 | · | · | 60* | · | 5
O=C(NCCc1nc(-c2ccc(F)cc2)no1)c1ccc(F)cc1 | 0 | -1 | · | 3 | 1 | 1
COc1cc(OC)c(C(=O)C=Cc2ccc(OC)c(OC)c2)c(OC)c1 | 0 | -22 | 2 | 1 | -3 | -1
CCC(=O)Nc1ccc2c(c1)OC[C@H](C)N(CCc1ccccc1)C[C@@H](C)[C@@H](OC)CN(C)C2=O | 0 | · | · | · | · | -1
N#CC1=C(N)Oc2cc(O)c(Cl)cc2C1c1ccccc1F (centres undefined) | 0 | -14 | -3 | 44* | 0 | -2
SMILES | XiGFP reactiv | MITF TRPM1 HTS | NSD2 HMT inh | CASP6 VEID inh | Wnt act | esBAF inh
NC(=O)c1c(NC(=O)c2ccccc2)sc2c1CCC2 | 0 | 25 | -1 | 28 | 65* | ?
C[C@H](CO)N1C[C@H](C)[C@H](CN(C)C)Oc2cc(C3=CCCC3)ccc2S1(=O)=O | -1 | · | · | -12 | · | -17
Cc1ccc(S(=O)(=O)N(C)C[C@H]2OCCCC[C@H](C)Oc3ccc(NC(=O)c4ccccc4)cc3C(=O)N([C@H](C)CO)C[C@H]2C)cc1 | 0 | · | · | -1 | · | -6
O=C(N/N=C/c1cccs1)c1c[nH]c2ccccc12 | 0 | 62 | -1 | · | 31* | ?
O=C(O)c1ccc2c(c1)C(=O)/C(=C\c1ccco1)C2=O | 0 | 0 | 49 | 41* | -3 | ·
C[C@H]1CN([C@@H](C)CO)C(=O)c2cc(NS(=O)(=O)c3ccccc3)ccc2O[C@@H]1CN(C)C(=O)Nc1cccc2ccccc12 | 0 | · | · | -2 | · | 5
COc1ccc2cc(-c3ccccc3F)ncc2c1 | 0 | 66 | · | -9 | 38* | -13
COc1ccccc1C(=O)Nc1nc2cc3c(cc2s1)OCO3 | 0 | 66 | -1 | -1 | -1 | 57*
Cc1c(C)c2ccc(OCC(=O)c3ccccc3)cc2oc1=O | 0 | 94* | 0 | 1 | 26 | ?
C=CCNCCCCOc1ccc(Br)cc1C | 0 | -9 | 66* | · | -10 | ·
